T cell modulator – T cell immune modulation candidate | 2C CD8+ T cell-vesicle binding, flow cytometry; stronger effect = lower value | response (vesicle binding), % at 7 µM | actives 0.068% (n = 330,000);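 active = response, share of CD8 T cells binding vesicles, and their 90th percentile fluorescence all below set limits, cut at about 80% in these data, passing the limit was not always enough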;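 note: values below 100% mean blocked vesicle binding to the CD8+ T cells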
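Material: murine 2C transgenic CD8+ T lymphocytes / Also added: QL9-peptide-loaded Drosophila micro-vesicles bearing Ld, ICAM-1 and B7-1 / Schedule: binding step 1.5 h, 37 °C, antibody labelling 20 min, ice / Signal: flow cytometry, PE anti-B7-1 (FL2) versus Alexa647 anti-CD8 (FL8), PFA-fixed / Evaluation: percent CD8+ FL2 mean versus row control / Benchmarks: naked versus QL9-loaded vesicles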
V-ATPase pH – regulators of yeast V-ATPase proton transport; S. cerevisiae, pHLuorin cytosolic pH fluorescence; response, % at 10 µM; actives 0.37% (n = 350,000); AID 504577; in the data active = response mostly above about 7.3%, no sharp cut-off; inactive = mostly below about 5.4%; note: actives read high
Arr AP2 block – human beta-arrestin and AP2 interaction inhibition. AID 504490. inhibition, % at 10 µM. actives 0.31% (n = 340,000). FITC-arrestin peptide / GST-AP2 beads, flow cytometry; AP2 beta2 appendage carries R879A mutation;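 active = inhibition above a set limit, near 3 SD of compounds lacking own fluorescence, cut at about 54% in these data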
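System: GST-AP2 R879A glutathione beads; medium: PBS, Tween 20 0.05%, BSA 0.1%; reagent: fluorescein-tagged arrestin peptide at 50 nM final; schedule: pre-incubation 12 min, peptide binding 1 h, room temperature; detection: flow cytometry, FL1 (488/535 nm); read-out: inhibition as reduced fluorescein signal on beads, percent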
XiGFP reactiv – reactivates the inactive X chromosome in mouse fibroblasts; actives 0.055% (n = 360,000); activation, % at 7.58 µM; XiGFP mouse fibroblasts, % GFP-positive cells imaging, 3 d; cells co-treated with 5-aza-dC sensitizer; scaled so ellipticine positive control = 100%;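 active = mean normalized replicate activation at least 10% and every replicate at or above 10%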
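Assay system: SV40-immortalized XiGFP fibroblast cells, line 68-5-11; buffer or medium: DMEM plus 5-aza-dC sensitizer; compound: one concentration, pinned; timing: compounds 3 days, fix/stain 15 min at room temperature; benchmarks: positive control ellipticine, 6 µM final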
beta cell repl – MIN6 beta-cell proliferation induction. actives 0.29% (n = 330,000). MIN6 cells proliferation, ATPlite luminescence, 48 h; cells starved in 0.2% serum; 100% = growth in 10% serum. proliferation, % at 10 µM;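 active = compounds whose signal lies at least 3.5 SD above the mean of all wells on their plate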
NTR1 agonist – NTR1 (human) agonism | P30989 | NTR1-U2OS beta-arrestin-GFP spot imaging, agonist mode | activation, % at 20 µM | actives 0.17% (n = 330,000) | AID 493036;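 active = activation at or above 40% of the spot to cytoplasm intensity ratio, with at least 20 cells analyzed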
Target sequence (P30989 whole entry, looked up): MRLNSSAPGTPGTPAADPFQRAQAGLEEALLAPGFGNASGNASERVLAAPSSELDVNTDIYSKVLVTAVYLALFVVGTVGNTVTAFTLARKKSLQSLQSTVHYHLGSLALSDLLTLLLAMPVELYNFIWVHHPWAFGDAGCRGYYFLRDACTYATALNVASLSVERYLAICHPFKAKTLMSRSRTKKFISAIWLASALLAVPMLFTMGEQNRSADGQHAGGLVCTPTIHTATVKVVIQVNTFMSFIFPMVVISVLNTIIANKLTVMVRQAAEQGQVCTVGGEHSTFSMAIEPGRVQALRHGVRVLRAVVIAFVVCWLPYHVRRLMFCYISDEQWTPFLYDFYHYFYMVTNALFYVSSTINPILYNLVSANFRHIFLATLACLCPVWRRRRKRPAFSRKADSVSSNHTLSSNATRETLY
VATPase regulator – yeast V-ATPase proton transport regulation; shares compounds with V-ATPase pH; S. cerevisiae pHLuorin cytosolic pH; response, % at 10 µM; actives 2% (n = 980); in the data active = response above about 24%
Hits are given with their value; 0 = inactive; - = no result shown. The list is not random: actives were taken first. Their share in the collection is about 0.89%.

SMILES | T cell modulator | V-ATPase pH | Arr AP2 block | XiGFP reactiv | beta cell repl | NTR1 agonist | VATPase regulator
Cc1nn(-c2ccc(F)cc2)c(C)c1/C=C/C(=O)N1CCNC(=O)C1 | 0 | 9.3 | 0 | 0 | 0 | 0 | 0
Cc1noc(C)c1C(=O)N1CCCC(C(=O)c2cccc(OC(C)C)c2)C1 (centres undefined) | 0 | 13 | 0 | 0 | 0 | 0 | 0
COc1cccc(/C=C/C(=O)Nc2cc(S(=O)(=O)N3CCOCC3)ccc2OC)c1 | - | 12 | 0 | 0 | 0 | 0 | 0
CN(C)N1C(=O)CC(N2CCCC2)C1=O (centres undefined) | 0 | 11 | 0 | 0 | 0 | 0 | 0
COc1ccccc1C(=O)NCCC(=O)NCCC12CC3CC(CC(C3)C1)C2 | 0 | 11 | 0 | 0 | 0 | 0 | 0
COc1ccc(NS(=O)(=O)c2ccc(C)c(C(=O)NCC(c3ccco3)N3CCCCC3)c2)cc1 (centres undefined) | 0 | 9.9 | 0 | 0 | 0 | 0 | 0
COc1ccc(C2C3=C(CC(C)(C)CC3=O)Oc3ncn4nc(-c5ccccc5)nc4c32)cc1 (centres undefined) | - | 12 | 0 | 0 | - | - | 0
CC(Oc1cc(F)ccc1[N+](=O)[O-])C(=O)Nc1ccc(S(=O)(=O)N2CCCC2)cc1 (centres undefined) | 0 | 15 | 0 | 0 | 0 | 0 | 0
Cc1ccc(S(=O)(=O)N(C)C[C@H]2Oc3c(NC(=O)c4nc5ccccc5s4)cccc3C(=O)N([C@H](C)CO)C[C@@H]2C)cc1 | - | - | - | 0 | - | - | -
O=C(CSc1nnc(-c2ccccc2)o1)N1CCCC1 | 0 | 0 | 0 | 0 | 0 | 0 | 0
CCCNC(=O)N(C)C[C@@H]1Oc2ncc(Br)cc2C(=O)N([C@H](C)CO)C[C@H]1C | - | - | - | 0 | - | - | -
CO[C@@H]1CN(C)C(=O)c2ccc(NS(=O)(=O)c3ccc(Oc4ccccc4)cc3)cc2OC[C@H](C)NC[C@@H]1C | - | - | - | 0 | - | - | -
CCC(=O)N1CC2(C1)[C@H](c1ccc(-c3ccccc3C)cc1)[C@@H](CO)N2C(C)=O | - | - | - | 0 | - | - | -
CCN(CC)C(=O)C1=C(C)N(Cc2ccccc2)C(=O)C(CC(=O)NC2CCCC2)C1 (centres undefined) | - | 7.1 | - | 0 | - | - | 0
COc1cc(C(=O)NCCOc2cccc3cccnc23)cc(OC)c1OC | 0 | 15 | 0 | 0 | 0 | 0 | 0
CN(C)S(=O)(=O)c1ccc(C(=O)Nc2ccc(Cl)cc2)cc1 | 0 | 0 | 0 | 0 | 0 | 0 | -
CCC(=O)C1CCCN(C(=O)c2cccc(OC3CCN(S(C)(=O)=O)CC3)c2)C1 (centres undefined) | 0 | 12 | 0 | - | 0 | 0 | 0
C[C@H]1CN([C@@H](C)CO)C(=O)Cc2cc(NC(=O)Nc3ccc(C(F)(F)F)cc3)ccc2O[C@@H]1CN(C)C(=O)Nc1ccc2c(c1)OCO2 | - | - | - | 0 | - | - | -
CCC(=O)N1CCC2(CC1)CN(C(=O)NC1CCCC1)[C@@H](CO)c1c2c2ccc(OC)cc2n1C | - | - | - | 0 | - | - | -
CN1CCN(C(=O)C[C@H]2CC[C@H]3[C@@H](COC[C@@H](O)CN3Cc3ccc4c(c3)OCO4)O2)CC1 | - | - | - | 0 | - | - | -
CNC[C@H]1Oc2c(NC(=O)Cc3ccccc3)cccc2C(=O)N([C@H](C)CO)C[C@@H]1C | - | - | - | 0 | - | - | -
CCCCC#Cc1ccc2c(c1)COc1c3ccccc3nn1-2 | 0 | 0 | 0 | 0 | 0 | 0 | -
Cc1ccccc1C(=O)NC(=S)Nc1ccc(S(=O)(=O)N2CCOCC2)cc1 | 0 | 9.5 | 0 | 0 | 0 | 0 | 0
COc1ccc(CCNC(=O)CSc2nnc(-c3ccccc3)o2)cc1OC | 0 | 11 | 0 | - | 0 | 0 | 0
CCOC(=O)c1ccc(NC(=O)C(=O)NCc2ccncc2)cc1 | 0 | 11 | 0 | - | 0 | 0 | 0
SMILES | T cell modulator | V-ATPase pH | Arr AP2 block | XiGFP reactiv | beta cell repl | NTR1 agonist | VATPase regulator
CCN(CC(=O)Nc1c(F)cccc1F)C(=O)Cc1c[nH]c2ccccc12 | 0 | 0 | 0 | 0 | 0 | 0 | -
O=C(Cc1ccccc1)Nc1ccccc1Sc1ccccc1 | 0 | 0 | 0 | 0 | 0 | 0 | -
C[C@@H]1CN([C@H](C)CO)C(=O)c2cc(C#C[C@@H](C)O)cnc2O[C@H]1CN(C)Cc1cccc(F)c1 | - | - | - | 0 | - | - | -
O=C(C[C@@H]1C[C@H]2c3cc(NC(=O)NC4CCCC4)ccc3O[C@H]2[C@@H](CO)O1)NCc1ccncc1 | - | - | - | 0 | - | - | -
O=C(CSc1nnc(-c2ccccc2)o1)NC(=O)Cc1ccccc1 | 0 | 0 | 0 | 0 | 0 | 0 | 0
COc1cccc(C2C(C(=O)c3ccco3)=C(O)C(=O)N2CCN(C)C)c1OC (centres undefined) | 0 | 0 | 0 | 0 | 0 | 0 | -
N/C(=N\O)c1ccc(N2CCN(c3ncccc3C(F)(F)F)CC2)nc1 | 0 | 26 | 0 | 0 | 0 | 0 | 0
CCN(CC)c1ccc(C2C(C(=O)Nc3ccccn3)=C(C)NC3=C2C(=O)CC(C)(C)C3)cc1 (centres undefined) | 0 | 17 | 0 | - | 0 | 0 | 0
CN(C)S(=O)(=O)c1ccc(C(=O)NCC(=O)Nc2ccc(F)c(F)c2)cc1 | 0 | 7.0 | 0 | 0 | 0 | 0 | 0
NNC(=O)CNC(=O)c1cccc(Br)c1 | 0 | 26 | 0 | - | 0 | 0 | 0
CCc1ccc(NC(=O)C2CCCN(S(=O)(=O)c3cnc[nH]3)C2)cc1 (centres undefined) | 0 | 10.6 | 0 | - | 0 | 0 | 0
O=C(CSc1nnc(-c2ccccc2)o1)N1CCCCC1 | 0 | 0 | 0 | 0 | 0 | 0 | 0
CCOC(=O)Cn1c(-c2ccccc2)nc2ccccc2c1=O | 0 | 0 | 0 | - | 0 | 0 | 0
COc1ccc(C(=O)Nc2cc(C)nn2-c2ccc(F)cc2)cc1 | 0 | 11 | 0 | 0 | 0 | 0 | 0
CCC/C=C/c1ccc(CN2C(CC(C)C)C(=O)N(Cc3cn(CCC4OCCO4)nn3)CCS2(=O)=O)cc1 (centres undefined) | - | 9.2 | - | 0 | - | - | 0
O=C(N/N=C/c1cc2c(cc1Br)OCO2)c1ccccn1 | 0 | 0 | 0 | 0 | 0 | 0 | -
COc1ccc(NC(=O)N[C@H]2CC[C@H](CC(=O)NC3CCCCC3)O[C@H]2CO)cc1 | - | - | - | 0 | - | - | -
O=C1C2C3C=CC(C3)C2C(=O)N1c1nccs1 (centres undefined) | 0 | 9.4 | 0 | - | 0 | 0 | 0
O=C1NCCN/C1=C\C(=O)c1ccc(F)cc1 | 0 | 0 | 0 | 0 | 0 | 0 | 0
CCOc1ccc2nc(N3CCC(C(=O)N4CCN(C(=O)c5ccco5)CC4)CC3)sc2c1 | 0 | 12 | 0 | - | 0 | 0 | 0
CC1CCCCN1S(=O)(=O)c1coc(C(N)=O)c1 (centres undefined) | 0 | 7.0 | 0 | 0 | 0 | 0 | 0
O=C(NC1CCCCCC1)c1ccc(OCC2CCCO2)cc1 (centres undefined) | 0 | 7.8 | 0 | 0 | 0 | 0 | 0

Source: PubChem BioAssay
